Activity calls are given as the source filed them. No cut-off for these calls is given here.
Tests used:
Histamine H3 receptor [1] = molecular target: T1, Histamine H3 receptor (Homo sapiens, UniProt Q9Y5N1); assay: Displacement of [125I]Iodoproxyfan from recombinant human histamine H3 receptor expressed in CHOK1 cell membranes after 90 mins
Outline: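 Membranes of CHO-K1 cells expressing hH3R were incubated 90 min at 25 °C, shaken at 250 rpm, with [125I]iodoproxyfan (16–50 pM) and test compound. Nonspecific binding was defined with 1 μM imetit. Separation by filtration on PEI-treated GF/B filters. Ki obtained from IC50 by Cheng-Prusoff.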

HEK293 = assay: Cytotoxicity against HEK293 cells assessed as reduction in cell viability after 48 hrs by EZ4U Non-radioactive cell proliferation assay; format: cell-based; conditions: Homo sapiens, HEK293, 48 h
Outline: (§1)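 IMR-32 cells (2×10^4/well) or HEK-293 cells (1.5×10^4/well) in DMEM with 10% FBS were preincubated 24 h at 37 °C, 5% CO2. Compounds from 25 mM DMSO stocks were added at final 0.01–250 μM, with DMSO ≤1%. After 48 h, EZ4U label was added for 5 h and absorbance read at 492 nm.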

IMR-32 = assay: Cytotoxicity against human IMR32 cells assessed as reduction in cell viability after 48 hrs by EZ4U Non-radioactive cell proliferation assay; format: cell-based; conditions: IMR-32, 48 h; outline: as §1
CYP3A4 = CYP3A4 (Homo sapiens, UniProt P08684); assay: Activation of recombinant human CYP3A4 using Luciferin-BE as substrate at 25 uM in presence of NADPH by P450-Glo luminescence assay relative to control; format: ADME; conditions: recombinant human CYP3A4, probe Luciferin-PPXE, in the assay text read “Luciferin-PPXE” for “Luciferin-BE”, read-out: Activity
Sequence of CYP3A4 (P08684 whole entry): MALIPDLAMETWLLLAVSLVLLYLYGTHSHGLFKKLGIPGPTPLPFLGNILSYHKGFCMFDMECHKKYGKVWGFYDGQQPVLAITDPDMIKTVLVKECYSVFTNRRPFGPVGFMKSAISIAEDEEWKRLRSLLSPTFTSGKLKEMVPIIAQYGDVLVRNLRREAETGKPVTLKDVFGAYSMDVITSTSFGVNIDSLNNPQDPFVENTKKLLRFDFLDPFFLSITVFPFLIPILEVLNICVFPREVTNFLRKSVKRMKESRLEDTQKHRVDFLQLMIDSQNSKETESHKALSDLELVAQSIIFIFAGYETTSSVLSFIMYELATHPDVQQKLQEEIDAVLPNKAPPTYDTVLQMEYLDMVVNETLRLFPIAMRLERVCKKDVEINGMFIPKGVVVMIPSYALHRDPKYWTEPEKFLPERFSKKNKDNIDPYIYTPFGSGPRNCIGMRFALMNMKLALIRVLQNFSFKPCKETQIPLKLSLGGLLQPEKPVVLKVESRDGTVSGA
Outline: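 Recombinant human CYP3A4 P450-Glo luminescence assay: enzyme converts luciferin substrate to D-luciferin, then firefly luciferase is added and light output read as a measure of CYP3A4 activity. Final ligand concentrations 0.025–25 μM.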

[2] = Safety index, ratio of compound IC50 to doxorubicin IC50 for HEK293 cells after 48 hrs by EZ4U non-radioactive cell proliferation assay; format: ADME, cell-based; conditions: human, read-out: Ratio IC50
[3] = Safety index, ratio of compound IC50 to doxorubicin IC50 for human IMR32 cells after 48 hrs by EZ4U Non-radioactive cell proliferation assay; format: ADME, cell-based; conditions: IMR-32 cells, read-out: Ratio IC50
[4] = Lipophilicity of compound by RP-TLC analysis; format: physicochemical; conditions: methanol:acetic acid:water
Outline: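 Reversed-phase TLC on RP-18 plates with methanol:acetic acid:water mobile phase (acid constant at 10%, methanol 85–55% in 5% steps). Spots visualised with iodine. RM values were derived from Rf and extrapolated to zero methanol to give RM0.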

Histamine H3 receptor [5] = molecular target: T1, Histamine H3 receptor; assay: Antagonist activity at recombinant human histamine H3 receptor expressed in HEK293 cells assessed as inhibition of forskolin-stimulated intracellular cAMP accumulation after 30 mins by TR-FRET TR-FRET assay; format: functional, cell-based
Outline: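 TR-FRET cAMP immunoassay in HEK293 cells stably expressing hH3R, 300 cells/well. (R)-α-methylhistamine (15 nM), forskolin (10 μM) and antagonist (0.1 nM–10 μM) added together. Stimulation 30 min at room temperature, then Eu-cAMP tracer and ULight anti-cAMP antibody added for 1 h. Mean of three experiments, each in triplicate.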

Mus musculus [6] = assay: Anticonvulsant activity in CF-1 albino mouse assessed as protection against maximal electroshock-induced seizures at 30 mg/kg, ip after 0.5 hrs; format: functional, organism-based
Outline: (§2)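 Male CF-1 albino mice received compound i.p. as a suspension in 0.5% methylcellulose (30, 100 or 300 mg/kg). Maximal electroshock seizure test read 0.5 h and 4 h after dosing. Result given as animals protected/animals tested.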

Mus musculus [7] = assay: Anticonvulsant activity in CF-1 albino mouse assessed as protection against maximal electroshock-induced seizures at 30 mg/kg, ip after 4 hrs; format: functional, organism-based; outline: as §2
Mus musculus [8] = assay: Anticonvulsant activity in CF-1 albino mouse assessed as protection against maximal electroshock-induced seizures at 100 mg/kg, ip after 4 hrs; format: functional, organism-based; outline: as §2
Mus musculus [9] = assay: Anticonvulsant activity in CF-1 albino mouse assessed as protection against subcutaneous pentetrazole-induced seizures at 30 mg/kg, ip after 0.5 hrs; format: functional, organism-based
Mus musculus [10] = assay: Anticonvulsant activity in CF-1 albino mouse assessed as protection against subcutaneous pentetrazole-induced seizures at 30 mg/kg, ip after 4 hrs; format: functional, organism-based
Mus musculus [11] = assay: Anticonvulsant activity in CF-1 albino mouse assessed as protection against subcutaneous pentetrazole-induced seizures at 100 mg/kg, ip after 0.5 hrs; format: functional, organism-based
Mus musculus [12] = assay: Anticonvulsant activity in CF-1 albino mouse assessed as protection against subcutaneous pentetrazole-induced seizures at 100 mg/kg, ip after 4 hrs; format: functional, organism-based
Mus musculus [13] = assay: Neurotoxicity in CF-1 albino mouse at 30 mg/kg, ip after 4 hrs by rotarod test; format: toxicity, organism-based; conditions: in vivo
Outline: (§3)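 Male CF-1 mice were dosed i.p. with compound suspended in 0.5% methylcellulose (30, 100 or 300 mg/kg). Neurotoxicity was scored by rotarod 0.5 h and 4 h after dosing, as animals showing toxicity/animals tested. Type of toxicity was noted, e.g. inability to grasp the rod, tremors, death.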

Mus musculus [14] = assay: Anticonvulsant activity in CF-1 albino mouse assessed as protection against maximal electroshock-induced seizures at 100 mg/kg, ip after 0.5 hrs; format: functional, organism-based; outline: as §2
Histamine H3 receptor [15] = molecular target: T1, Histamine H3 receptor; assay: Displacement of [3H]Nalpha-Methylhistamine from recombinant human histamine H3 receptor expressed in HEK293 cell membranes after 90 mins by liquid scintillation counting analysis
Mus musculus [16] = assay: Neurotoxicity in CF-1 albino mouse assessed as unable to grasp at 100 mg/kg, ip after 0.5 hrs by rotarod test; format: toxicity, organism-based; conditions: in vivo
Outline: (§4)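 Anticonvulsant Screening Program (NINDS) Phase 1 neurotoxicity screen in male albino CF-1 mice. Compounds were given i.p. as suspensions in 0.5% methylcellulose at 30, 100 and/or 300 mg/kg, and animals were observed 0.5 h and 4 h after dosing. The rotarod test was scored as number of animals showing toxicity over number tested, with the kind of toxicity recorded: inability to grasp rotorod, death, diarrhea, continuous seizure activity, loss of righting reflex, myoclonic jerks or tremors.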

Mus musculus [17] = assay: Neurotoxicity in CF-1 albino mouse assessed as death at 300 mg/kg, ip after 0.5 hrs by rotarod test; format: toxicity, organism-based; conditions: in vivo; outline: as §4
Mus musculus [18] = assay: Neurotoxicity in CF-1 albino mouse assessed as death at 100 mg/kg, ip after 4 hrs by rotarod test; format: toxicity, organism-based; conditions: in vivo; outline: as §4
Rattus norvegicus = assay: Anticonvulsant activity in albino Sprague-Dawley rat assessed as protection against maximal electroshock-induced seizures at 30 mg/kg, po after 0.5 to 4 hrs; format: functional, organism-based
Outline: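 Male Sprague-Dawley rats, four per group, were given compound orally at a fixed 30 mg/kg in 0.5% methylcellulose suspension. Maximal electroshock test was read at 0.5 h and 4 h.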

Mus musculus [19] = assay: Neurotoxicity in CF-1 albino mouse at 100 mg/kg, ip after 4 hrs by rotarod test; format: toxicity, organism-based; conditions: in vivo; outline: as §3
Mus musculus [20] = assay: Anticonvulsant activity in CF-1 albino mouse assessed as protection against maximal electroshock-induced seizures at 300 mg/kg, ip after 0.5 hrs; format: functional, organism-based; outline: as §2
Mus musculus [21] = assay: Neurotoxicity in CF-1 albino mouse assessed as death at 300 mg/kg, ip after 0.5 hrs by rotarod test; conditions: in vivo

T1 sequence (Q9Y5N1 whole entry): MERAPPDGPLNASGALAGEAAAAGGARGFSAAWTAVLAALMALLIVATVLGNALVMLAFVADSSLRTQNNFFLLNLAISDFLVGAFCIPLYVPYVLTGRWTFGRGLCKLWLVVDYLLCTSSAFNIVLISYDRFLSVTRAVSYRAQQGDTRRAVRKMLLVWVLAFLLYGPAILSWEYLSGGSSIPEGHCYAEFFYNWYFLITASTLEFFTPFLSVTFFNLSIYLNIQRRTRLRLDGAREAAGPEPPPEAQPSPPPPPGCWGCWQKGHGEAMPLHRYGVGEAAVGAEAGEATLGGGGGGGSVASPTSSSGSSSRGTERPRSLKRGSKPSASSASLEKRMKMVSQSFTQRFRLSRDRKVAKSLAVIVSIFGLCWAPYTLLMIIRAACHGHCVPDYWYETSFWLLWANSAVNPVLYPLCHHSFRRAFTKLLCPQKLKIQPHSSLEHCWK

Structure (SMILES): CCC(C)(C)c1ccc(OCCCCCN2CCC(C)CC2)cc1
- Ki (Histamine H3 receptor [1]): 23.4 nM
- IC50 (HEK293): 37100 nM
- IC50 (IMR-32): 27900 nM
- activity at 25 µM (CYP3A4): 325%
- selectivity ratio at 48 h [2]: 50 to 90
- selectivity ratio at 48 h [3]: > 1000

Structure (SMILES): CCC(C)(C)c1ccc(OCCCCCCCCN2CCCCCC2)cc1.O=C(O)C(=O)O
- Ki (Histamine H3 receptor [1]): 182 nM
- Rm [4]: 3.384

Structure (SMILES): CCC(C)(C)c1ccc(OCCCCCN2CCCC(C)C2)cc1.O=C(O)C(=O)O (stereo not given)
- Ki (Histamine H3 receptor [1]): 13.6 nM
- EC50 (Histamine H3 receptor [5]): 164 nM
- IC50 (HEK293): 25100 nM
- IC50 (IMR-32): 30900 nM
- activity at 25 µM (CYP3A4): 52%
- Activity (Mus musculus [6]): inactive
- Activity (Mus musculus [7]): inactive
- Activity (Mus musculus [8]): Active
- Activity (Mus musculus [9]): inactive
- Activity (Mus musculus [10]): inactive
- Activity (Mus musculus [11]): inactive
- Activity (Mus musculus [12]): inactive
- Activity (Mus musculus [13]): Non-Toxic
- Rm [4]: 2.342
- selectivity ratio at 48 h [2]: 50 to 90
- selectivity ratio at 48 h [3]: > 1000

Structure (SMILES): CCC(C)(C)c1ccc(OCCCCCCCN2CCC(C)CC2)cc1.O=C(O)C(=O)O
- Ki (Histamine H3 receptor [1]): 64.4 nM
- Activity (Mus musculus [6]): inactive
- Activity (Mus musculus [7]): inactive
- Activity (Mus musculus [14]): Active
- Activity (Mus musculus [8]): Active
- Activity (Mus musculus [9]): inactive
- Activity (Mus musculus [10]): inactive
- Activity (Mus musculus [11]): inactive
- Activity (Mus musculus [12]): inactive
- Activity (Mus musculus [13]): Non-Toxic

Structure (SMILES): CCC(C)(C)c1ccc(OCCCCN2CCCC(C)C2)cc1.O=C(O)C(=O)O (stereo not given)
- Ki (Histamine H3 receptor [15]): 46 nM
- Activity (Mus musculus [6]): Active
- Activity (Mus musculus [7]): inactive
- Activity (Mus musculus [14]): Active
- Activity (Mus musculus [8]): Active
- Activity (Mus musculus [9]): inactive
- Activity (Mus musculus [10]): inactive
- Activity (Mus musculus [12]): inactive
- Activity (Mus musculus [16]): Toxic
- Activity (Mus musculus [17]): Toxic
- Activity (Mus musculus [18]): Toxic
- Activity (Mus musculus [13]): Non-Toxic
- Rm [4]: 2.294
- Activity (Rattus norvegicus): inactive

Structure (SMILES): CCC(C)(C)c1ccc(OCCCCCCCCN2CCCCC2)cc1.O=C(O)C(=O)O
- Ki (Histamine H3 receptor [1]): 326 nM
- Rm [4]: 3.075

Structure (SMILES): CCC(C)(C)c1ccc(OCCCCN2CCCCC2)cc1.O=C(O)C(=O)O
- Ki (Histamine H3 receptor [15]): 140 nM
- Activity (Mus musculus [6]): Active
- Activity (Mus musculus [7]): inactive
- Activity (Mus musculus [14]): Active
- Activity (Mus musculus [9]): inactive
- Activity (Mus musculus [10]): inactive
- Activity (Mus musculus [11]): inactive
- Activity (Mus musculus [12]): inactive
- Activity (Mus musculus [16]): Toxic
- Activity (Mus musculus [17]): Toxic
- Activity (Mus musculus [13]): Non-Toxic
- Activity (Mus musculus [19]): Non-Toxic
- Rm [4]: 1.883
- Activity (Rattus norvegicus): inactive

Structure (SMILES): CCC(C)(C)c1ccc(OCCCCCN2CCCCC2)cc1.O=C(O)C(=O)O
- Ki (Histamine H3 receptor [1]): 8.8 nM
- EC50 (Histamine H3 receptor [5]): 157 nM
- IC50 (HEK293): 41200 nM
- IC50 (IMR-32): 72700 nM
- activity at 25 µM (CYP3A4): 21%
- Activity (Mus musculus [6]): inactive
- Activity (Mus musculus [7]): inactive
- Activity (Mus musculus [8]): inactive
- Activity (Mus musculus [9]): inactive
- Activity (Mus musculus [10]): inactive
- Activity (Mus musculus [11]): inactive
- Activity (Mus musculus [12]): inactive
- Activity (Mus musculus [13]): Non-Toxic
- Activity (Mus musculus [19]): Non-Toxic
- Rm [4]: 2.172
- selectivity ratio at 48 h [2]: 50 to 90
- selectivity ratio at 48 h [3]: > 1000

Structure (SMILES): CCC(C)(C)c1ccc(OCCCCCCN2CCC(C)CC2)cc1.O=C(O)C(=O)O
- Ki (Histamine H3 receptor [1]): 60.5 nM
- Activity (Mus musculus [6]): Active
- Activity (Mus musculus [7]): Active
- Activity (Mus musculus [14]): Active
- Activity (Mus musculus [8]): Active
- Activity (Mus musculus [20]): Active
- Activity (Mus musculus [9]): inactive
- Activity (Mus musculus [10]): inactive
- Activity (Mus musculus [11]): inactive
- Activity (Mus musculus [12]): inactive
- Activity (Mus musculus [13]): Non-Toxic
- Activity (Mus musculus [21]): Toxic

Structure (SMILES): CCC(C)(C)c1ccc(OCCCCCCN2CCCCC2)cc1.O=C(O)C(=O)O
- Ki (Histamine H3 receptor [1]): 46.5 nM
- Activity (Mus musculus [6]): inactive
- Activity (Mus musculus [7]): inactive
- Activity (Mus musculus [14]): Active
- Activity (Mus musculus [8]): Active
- Activity (Mus musculus [9]): inactive
- Activity (Mus musculus [10]): inactive
- Activity (Mus musculus [11]): inactive
- Activity (Mus musculus [12]): inactive
- Activity (Mus musculus [16]): Toxic
- Activity (Mus musculus [13]): Non-Toxic
- Activity (Mus musculus [19]): Non-Toxic
- Rm [4]: 2.456
- Activity (Mus musculus [21]): Toxic

Structure (SMILES): COc1cccc2c1C(=O)c1c(O)c3c(c(O)c1C2=O)C[C@@](O)(C(=O)CO)C[C@@H]3O[C@H]1C[C@H](N)[C@H](O)[C@H](C)O1 [DOXORUBICIN]
- IC50 (IMR-32): 5.1 nM

Structure (SMILES): CCC(C)(C)c1ccc(OCCCCCCCN2CCCCCC2)cc1.O=C(O)C(=O)O
- Ki (Histamine H3 receptor [1]): 128 nM
- Rm [4]: 2.926

Source: ChEMBL document CHEMBL4219023, “Synthesis and biological activity of novel tert-amylphenoxyalkyl (homo)piperidine derivatives as histamine H3R ligands” (Bioorg Med Chem, 2017)
